Here are results for 16 compounds from ChEMBL document CHEMBL1139825, “Kinesin spindle protein (KSP) inhibitors. Part 7: Design and synthesis of 3,3-disubstituted dihydropyrazolobenzoxazines as potent inhibitors of the mitotic kinesin KSP” (Bioorg Med Chem Lett, 2007).

Activity calls are given as the source filed them.

Data set [1] is described as follows: Half life in dog at 0.25 mg/kg, iv. The format is ADME, organism-based, Canis lupus familiaris. Details: dose 0.25 mg/kg, route intravenous. The note with it: in vivo. A digest of the protocol: (§1)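 Cassette intravenous dosing in dogs, compounds given together as a DMSO solution at 0.25 mg/kg. Two dogs per dose, with the value being their average. Individual determinations fell within ±25% of the mean.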

Data set [2] is described as follows: Clearance in dog at 0.25 mg/kg, iv. The note with it: in vivo. Details: dose 0.25 mg/kg, route intravenous. The format is ADME, organism-based, Canis lupus familiaris. A digest of the protocol: as §1
In data set [3] the test system is A2780. Description: Mitotic arrest in human A2780 cells assessed as G2/M block after 16 hrs. The format is functional, cell-based. To be noted: A2780, 16 h. A digest of the protocol: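 A2780 human ovarian carcinoma cells treated 16 h across a 7-point half-log dilution series. Mitosis-specific nucleolin phosphorylation read by electrochemiluminescence: total nucleolin captured on beads via anti-nucleolin antibody, phospho-nucleolin detected with a phospho-specific IgM plus ruthenium-labelled anti-mouse IgM. EC50 is the mean of at least two independent determinations.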

Data set [4] in a line: Ratio of IC50 for KB-V-1 cells to IC50 for KB-3-1 cells after 16 hrs. The format is functional, Homo sapiens. An outline of the steps:
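Mitotic arrest measured in Pgp-high KB-V-1 cells (derived from parental KB-3-1 by culture with vinblastine; >500-fold higher Pgp mRNA and protein) and in parental KB-3-1 cells. 16 h incubation, 11-point half-log dilution series. Read-out is phospho-nucleolin level. The ratio is the IC50 in KB-V-1 divided by the IC50 in KB-3-1.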

Data set [5] addresses Voltage-gated inwardly rectifying potassium channel KCNH2 (Homo sapiens, UniProt Q12809). Description: Inhibition of hERG expressed in HEK cells. Format: toxicity, cell-based, HEK293. In general terms: Block of hERG is tested as a sign of cardiac risk.
For data set [6], the target named is T1, Kinesin-like protein KIF11 (Homo sapiens, UniProt P52732).
T1 sequence (P52732 whole entry): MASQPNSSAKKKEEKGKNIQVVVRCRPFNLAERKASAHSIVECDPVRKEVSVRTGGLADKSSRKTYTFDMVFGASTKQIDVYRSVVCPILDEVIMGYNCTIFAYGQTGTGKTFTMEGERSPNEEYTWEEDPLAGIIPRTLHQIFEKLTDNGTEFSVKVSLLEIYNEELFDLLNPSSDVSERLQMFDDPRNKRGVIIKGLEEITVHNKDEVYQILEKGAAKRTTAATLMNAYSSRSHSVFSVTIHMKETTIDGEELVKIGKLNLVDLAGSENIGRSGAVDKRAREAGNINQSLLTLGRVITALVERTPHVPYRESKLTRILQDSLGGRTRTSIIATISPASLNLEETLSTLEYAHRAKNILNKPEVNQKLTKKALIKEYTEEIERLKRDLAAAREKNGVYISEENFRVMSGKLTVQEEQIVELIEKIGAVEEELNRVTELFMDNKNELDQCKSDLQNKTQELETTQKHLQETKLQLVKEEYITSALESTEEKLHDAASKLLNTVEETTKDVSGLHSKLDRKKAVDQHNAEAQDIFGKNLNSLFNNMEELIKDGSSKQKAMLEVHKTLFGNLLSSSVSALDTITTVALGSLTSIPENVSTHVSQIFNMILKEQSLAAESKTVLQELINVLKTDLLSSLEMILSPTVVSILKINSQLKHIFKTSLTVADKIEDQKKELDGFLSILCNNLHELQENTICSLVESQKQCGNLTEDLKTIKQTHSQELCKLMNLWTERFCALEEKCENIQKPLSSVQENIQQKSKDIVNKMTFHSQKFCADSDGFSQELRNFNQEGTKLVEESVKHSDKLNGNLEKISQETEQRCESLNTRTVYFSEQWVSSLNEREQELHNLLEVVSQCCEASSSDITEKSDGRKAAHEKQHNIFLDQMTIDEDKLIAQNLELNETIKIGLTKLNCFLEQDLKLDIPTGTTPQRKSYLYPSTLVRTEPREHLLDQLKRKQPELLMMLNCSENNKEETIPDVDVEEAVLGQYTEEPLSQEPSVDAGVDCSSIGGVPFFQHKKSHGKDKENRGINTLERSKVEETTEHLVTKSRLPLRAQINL
Put plainly: Inhibition of kinesin spindle protein.

The species entered for data set [7] is Canis familiaris. Description: Induction of QTc prolongation in canine cardiovascular model. The format is functional, organism-based. The note with it: Canis lupus familiaris; Heart.
Data set [8] can be described thus: Solubility at pH 4. The format is physicochemical. The note with it: buffer.
The species entered for data set [9] is Canis familiaris. Put plainly: Induction of QTc prolongation in canine cardiovascular model at 35 uM. Format: functional, organism-based. To be noted: Canis lupus familiaris, Heart.

Voltage-gated inwardly rectifying potassium channel KCNH2, sequence (Q12809 whole entry): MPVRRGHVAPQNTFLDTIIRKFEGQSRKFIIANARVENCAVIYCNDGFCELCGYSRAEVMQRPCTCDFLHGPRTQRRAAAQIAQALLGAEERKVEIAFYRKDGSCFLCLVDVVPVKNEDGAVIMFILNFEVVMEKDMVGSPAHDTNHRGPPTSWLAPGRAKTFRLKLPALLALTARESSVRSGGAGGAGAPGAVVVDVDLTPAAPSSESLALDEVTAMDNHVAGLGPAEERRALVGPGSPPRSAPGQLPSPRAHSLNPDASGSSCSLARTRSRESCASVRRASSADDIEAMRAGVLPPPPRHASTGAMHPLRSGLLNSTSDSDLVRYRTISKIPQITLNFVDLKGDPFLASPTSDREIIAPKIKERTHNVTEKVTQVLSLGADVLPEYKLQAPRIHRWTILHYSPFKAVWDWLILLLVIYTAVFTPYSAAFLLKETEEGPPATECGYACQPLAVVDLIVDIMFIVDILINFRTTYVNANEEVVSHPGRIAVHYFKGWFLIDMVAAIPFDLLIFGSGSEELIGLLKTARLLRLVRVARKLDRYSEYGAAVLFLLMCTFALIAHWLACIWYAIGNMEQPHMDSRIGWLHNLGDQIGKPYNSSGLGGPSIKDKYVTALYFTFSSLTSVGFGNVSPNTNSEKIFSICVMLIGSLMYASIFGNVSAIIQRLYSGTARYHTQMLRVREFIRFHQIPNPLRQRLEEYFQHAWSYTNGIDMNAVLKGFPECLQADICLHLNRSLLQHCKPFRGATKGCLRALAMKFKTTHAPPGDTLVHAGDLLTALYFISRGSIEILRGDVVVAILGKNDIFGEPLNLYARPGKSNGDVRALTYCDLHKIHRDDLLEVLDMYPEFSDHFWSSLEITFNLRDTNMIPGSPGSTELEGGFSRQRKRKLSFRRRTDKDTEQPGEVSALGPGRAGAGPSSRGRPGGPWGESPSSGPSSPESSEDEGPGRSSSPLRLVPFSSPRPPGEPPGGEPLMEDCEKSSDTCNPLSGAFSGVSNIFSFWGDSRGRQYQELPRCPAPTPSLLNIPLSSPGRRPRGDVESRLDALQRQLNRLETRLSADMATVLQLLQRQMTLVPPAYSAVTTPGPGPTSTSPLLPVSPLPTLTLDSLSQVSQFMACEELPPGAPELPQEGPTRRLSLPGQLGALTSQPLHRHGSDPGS

In data set [1], `CC(=O)C1=NN2c3cc(F)ccc3OC[C@H]2[C@@]1(CCCN1CCNCC1)c1ccccc1` gave a half-life of 3.5 h. In data set [2], the clearance came out at 40 mL/min/kg. Moreover, in data set [3], the EC50 was determined as 5 nM. The “Ratio IC50” value in [4] is reported as 40. Besides, the IC50 in data set [5] amounted to 4600 nM; in [6], 4.3 nM.

As to `CC(=O)C1=NN2c3cc(F)ccc3OC[C@H]2[C@@]1(CCCN1CCNC(=O)CC1)c1ccccc1`, the half-life in [1] was 2.4 h. Further, the clearance in [2] stood at 15 mL/min/kg. Further, in [3], the EC50 turned out to be 6.9 nM. The “Ratio IC50” value in data set [4] came out at 3.3. Besides, the IC50 in data set [5] amounted to 17000 nM; in data set [6] it was 1.5 nM.

`CC(=O)C1=NN2c3cc(Cl)ccc3OC[C@H]2C1(CCCN1CCOCC1)c1ccccc1` (mixture of isomers): the 50% effective concentration (EC50) in data set [3] was determined as 13 nM. The “Ratio IC50” value in data set [4] is reported as 1.5. The IC50 came out at 3300 nM in data set [5] and 1.8 nM in data set [6].

Regarding `CC(=O)C1=NN2c3cc(C)ccc3OC[C@H]2[C@@]1(CCCN1CCOCC1)c1ccccc1`, the EC50 in data set [3] turned out to be 11 nM. Further, the “Ratio IC50” value in data set [4] worked out at 1.4. The IC50 amounted to 6300 nM in data set [5] and 1 nM in [6].

`CC(=O)C1=NN2c3cc(Cl)ccc3OC[C@H]2[C@@]1(CCCN(C)C)c1ccccc1`: the concentration giving a half-maximal response (EC50) in [3] was found to be 4.8 nM. This compound displayed an IC50 in data set [6] of 1 nM.

As for `CC(=O)C1=NN2c3cc(Cl)ccc3OC[C@H]2[C@@]1(CCCN1CCN(C(C)=O)CC1)c1ccccc1`, the 50% effective concentration (EC50) in data set [3] stood at 9 nM. Besides, the “Ratio IC50” value in data set [4] turned out to be 1.6. The figures for the IC50 in [5] and in [6] were 5600 nM and 1 nM, respectively.

As to `CC(=O)C1=NN(c2cc(F)ccc2F)C[C@@]1(CCCN1CCN(C(C)=O)CC1)c1ccccc1`, in data set [7], the result was Active. Further, the concentration for half-maximal inhibition (IC50) in data set [6] amounted to 3 nM.

For the compound `CC(=O)C1=NN2c3ccccc3OC[C@H]2[C@H]1c1ccccc1`, the midpoint of inhibition in [6], the IC50, lay at 800 nM.

As for `CC(=O)C1=NN2c3cc(F)ccc3OC[C@H]2[C@@]1(CCCN)c1ccccc1`, the EC50 in data set [3] came out at 2.5 nM. In addition, in data set [4], the “Ratio IC50” value was 1.7. The IC50 in data set [5] is 940 nM; in [6], 0.5 nM.

On to `CC(=O)C1=NN2c3cc(F)ccc3OC[C@H]2[C@@]1(CCCN1CCC(=O)N(C)CC1)c1ccccc1`, for which the half-life in data set [1] was 3.9 h. In data set [2], the clearance came out at 11 mL/min/kg. Also, the EC50 in [3] was 4.8 nM. The “Ratio IC50” value in data set [4] is reported as 2.6. Further, the concentration for half-maximal inhibition (IC50) in data set [5] worked out at 9600 nM; in [6], 0.9 nM.

For the compound `CC(=O)C1=NN2c3cc(F)ccc3OC[C@H]2[C@@]1(CCCO)c1ccccc1`, the EC50 in [3] was 11 nM. Besides, the “Ratio IC50” value in [4] is given as 0.6. In addition, the IC50 was found to be 18000 nM in data set [5] and 5.2 nM in data set [6].

On to `CC(=O)C1=NN2c3cc(F)ccc3OC[C@H]2[C@H]1c1ccccc1`, for which the 50% inhibitory concentration (IC50) in [6] came to 155 nM.

In turn, `CC(=O)C1=NN2c3cc(F)ccc3OC[C@H]2[C@@]1(CCCN(C)C)c1ccccc1` had a half-life in [1] of 5.7 h. In [2], this compound displayed a clearance of 52 mL/min/kg. Further, the EC50 in [3] is 7.4 nM. Moreover, the “Ratio IC50” value in [4] is on record as 2.3. Moreover, the 50% inhibitory concentration (IC50) turned out to be 5940 nM in data set [5] and 1.6 nM in data set [6].

`CC(=O)C1=NN2c3cc(F)ccc3OC[C@H]2[C@@]1(CCCN1CCN(C(C)=O)CC1)c1ccccc1` had a half-life in [1] of 5.6 h. In data set [2], the clearance worked out at 14 mL/min/kg. The solubility in data set [8] was greater than 4000 µg/mL. For the same compound, in data set [3], the EC50 came out at 5 nM. In addition, in data set [9], the result was inactive. Also, the midpoint of inhibition in data set [6], the IC50, lay at 1.6 nM.

In data set [1], `CC(=O)C1=NN2c3cc(C)ccc3OC[C@H]2[C@@]1(CCCN(C)C)c1ccccc1` had a half-life of 8.3 h. This compound returned a clearance in data set [2] of 37 mL/min/kg. Also, in data set [3], the EC50 stood at 6.4 nM. For the same compound, the “Ratio IC50” value in data set [4] stood at 2.3. The IC50 in data set [5] is 2400 nM; in data set [6], 1.8 nM.

As for `CC(=O)C1=NN2c3cc(F)ccc3OC[C@H]2[C@@]1(CCCN1CCOCC1)c1ccccc1`, the half-maximal effective concentration (EC50) in data set [3] came to 4.4 nM. For the same compound, the “Ratio IC50” value in data set [4] was 0.8. The IC50 in [5] was determined as 6100 nM; in data set [6] it was 0.4 nM.

One may read the half-life as the time needed for the level to fall by half in the phase considered. In general, clearance refers to the volume of plasma or blood freed of the substance per unit of time. The EC50 is the concentration needed to bring the measured effect to its halfway point. Broadly, the IC50 is the concentration that gives 50% inhibition. Read a high IC50 as weaker potency. One may read the solubility as the dissolved amount per volume that the medium holds. Low values mean little dissolved substance, high ones much dissolved substance.
